Source: ChEMBL document CHEMBL1212784, “Structure-microbicidal activity relationship of synthetic fragments derived from the antibacterial alpha-helix of human lactoferrin” (2010)
In brackets after ≈: the same amount, converted by molar mass. Positions of bridges follow the written chain, without caps; N, C: chain ends. Residues, ends and D or L forms follow the SMILES beside them.

What was measured:
Klebsiella pneumoniae = test: Antimicrobial activity against Klebsiella pneumoniae CCUG 9997 using in brain heart infusion medium(dil) after 2 hrs at 25 ug/ml; type: functional
How it was run: (§1)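 Single-concentration screen: log-phase organisms (~2 × 10^5 cells/ml) incubated 2 h at 37°C in diluted BHI (1/100 of 3.4%, pH 6.7 to 6.9) with 25 μg/ml peptide (10 μg/ml for E. coli O6 and C. albicans); viable counts on blood agar; scored as ≥99% killed or not; duplicates.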

Candida albicans [1] = test: Antimicrobial activity against Candida albicans ATCC […] using in brain heart infusion medium(dil) after 2 hrs at 10 ug/ml; type: functional, ATCC 64549; how it was run: as §1
Pseudomonas aeruginosa = test: Antimicrobial activity against Pseudomonas aeruginosa CCUG 551 using in brain heart infusion medium(dil) after 2 hrs at 25 ug/ml; type: functional; how it was run: as §1
Staphylococcus aureus [2] = test: Antimicrobial activity against Staphylococcus aureus 1800 (CCUG 1800) after 20 hrs incubation in bactopeptone; type: functional
How it was run: (§2)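 Microplate killing assay in 1% Bactopeptone (pH 7.0). Log-phase organisms (BHI overnight, 2 h subculture, 37°C, washed), final ~2 × 10^5 cells/ml, with twofold peptide dilutions, 37°C humid chamber 2 h (or 20 h where stated). 5 μl drops plated on blood agar overnight; MMC99 = lowest concentration giving ≥99% inoculum reduction; duplicates.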

Enterococcus faecalis = test: Antimicrobial activity against Enterococcus faecalis ATCC 19433 using in brain heart infusion medium(dil) after 2 hrs at 25 ug/ml; type: functional; how it was run: as §1
Staphylococcus aureus [3] = test: Antimicrobial activity against Staphylococcus aureus 1800 (CCUG 1800) after 2 hrs incubation in bactopeptone; type: functional; how it was run: as §2
[4] = test system: Staphylococcus epidermidis; test: Antimicrobial activity against Staphylococcus epidermidis CCUG 18000A using in brain heart infusion medium(dil) after 2 hrs at 25 ug/ml; type: functional; how it was run: as §1
Candida albicans [5] = test: Antimicrobial activity against Candida albicans ATCC […] after 20 hrs incubation in bactopeptone; type: functional; settings: ATCC 64549, 20 h; how it was run: as §2
Staphylococcus aureus [6] = test: Antimicrobial activity against Staphylococcus aureus 1800 (CCUG 1800) using in brain heart infusion medium(dil) after 2 hrs at 25 ug/ml; type: functional; how it was run: as §1
Escherichia coli [7] = test: Antimicrobial activity against Escherichia coli O6 using in brain heart infusion medium(dil) after 2 hrs at 10 ug/ml; type: functional; how it was run: as §1
[8] = Antimicrobial activity against Escherichia coli O6 K5 after 2 hrs incubation in bactopeptone; type: functional; settings: K5, 2 h; how it was run: as §2
[9] = Antimicrobial activity against Escherichia coli O6 K5 after 20 hrs incubation in bactopeptone; type: functional; settings: K5, 20 h; how it was run: as §2
Candida albicans [10] = test: Antimicrobial activity against Candida albicans ATCC […] after 2 hrs incubation in bactopeptone; type: functional; settings: ATCC 64549, 2 h; how it was run: as §2
Escherichia coli [11] = test: Antimicrobial activity against Escherichia coli O14 using in brain heart infusion medium(dil) after 2 hrs at 25 ug/ml; type: functional; how it was run: as §1
[12] = Antimicrobial activity against Escherichia coli O6 K5 incubation in bactopeptone; type: functional; how it was run: as §2
Staphylococcus aureus [13] = test: Antimicrobial activity against Staphylococcus aureus 1800 (CCUG 1800) incubation in bactopeptone; type: functional; how it was run: as §2
Candida albicans [14] = test: Antimicrobial activity against Candida albicans ATCC […] incubation in bactopeptone; type: functional; settings: ATCC 64549; how it was run: as §2
Candida albicans [15] = test: Antimicrobial activity against Candida albicans ATCC […] at 62.7 uM within 5 mins; type: functional, ATCC 64549
How it was run: (§3)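 Killing kinetics in Bactopeptone with 62.7 μM or 65.4 μM peptide against ~2 × 10^5 cells/ml; samples taken immediately after mixing and at 5, 10, 30, 60 and 120 min, serially diluted and plated for viable counts; percent of inoculum killed; duplicates.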

Staphylococcus aureus [16] = test: Antimicrobial activity against Staphylococcus aureus 1800 (CCUG 1800) at 65.4 uM within 10 mins; type: functional; settings: in the assay text read “62.7 uM” for “65.4 uM”; how it was run: as §3
Staphylococcus aureus [17] = test: Antimicrobial activity against Staphylococcus aureus 1800 (CCUG 1800) at 62.7 uM within 30 mins; type: functional; settings: in the assay text read “65.4 uM” for “62.7 uM”; how it was run: as §3
Candida albicans [18] = test: Antimicrobial activity against Candida albicans ATCC […] at 65.4 uM within 5 mins; type: functional, ATCC 64549; how it was run: as §3

| MIC99 (Staphylococcus aureus [2]) | MIC99 (Staphylococcus aureus [3]) | MIC99 (Candida albicans [5]) | MIC99 [8] | MIC99 [9] | MIC99 (Candida albicans [10]) | MIC99 [12] | MIC99 (Staphylococcus aureus [13]) | MIC99 (Candida albicans [14]) | Compound | Activity (Klebsiella pneumoniae) | Activity (Candida albicans [1]) | Activity (Pseudomonas aeruginosa) | Activity (Enterococcus faecalis) | Activity [4] | Activity (Staphylococcus aureus [6]) | Activity (Escherichia coli [7]) | Activity (Escherichia coli [11]) | further results |
| --- | --- | --- | --- | --- | --- | --- | --- | --- | --- | --- | --- | --- | --- | --- | --- | --- | --- | --- |
| 100 µg/mL | 50 µg/mL | 50 µg/mL | 50 µg/mL | 25 µg/mL | > 200 µg/mL | – | – | – | H-TKCFQWQRNMRKVR-OH | >=99% | >=99% | >=99% | >=99% | >=99% | >=99% | >=99% | >=99% | – |
| 50 µg/mL | 25 µg/mL | 50 µg/mL | 25 µg/mL | 12 µg/mL | 200 µg/mL | – | – | – | H-KCFQWQRNMRKVR-OH | >=99% | >=99% | >=99% | >=99% | >=99% | >=99% | >=99% | >=99% | – |
| > 100 µg/mL | > 100 µg/mL | 100 µg/mL | 100 µg/mL | 50 µg/mL | > 200 µg/mL | 100 µg/mL | > 100 µg/mL | 50 µg/mL | H-CFQWQRNMRKVR-OH | <99% | >=99% | >=99% | >=99% | >=99% | >=99% | >=99% | >=99% | – |
| – | – | – | – | – | – | 25 µg/mL | 50 µg/mL | 25 µg/mL | H-CFAWQRAMRKVR-OH | – | – | – | – | – | – | – | – | Activity (Candida albicans [15]): 99%; Activity (Staphylococcus aureus [16]): 90% |
| – | – | – | – | – | – | 50 µg/mL (≈ 16.3 µM) | 50 µg/mL (≈ 16.3 µM) | 200 µg/mL (≈ 65.4 µM) | CC[C@H](C)[C@H](NC(=O)[C@@H]1CSSC[C@H](NC(=O)[C@H](CCCCN)NC(=O)[C@@H](NC(=O)[C@H](C)NC(=O)[C@H](CCC(=O)O)NC(C)=O)[C@@H](C)O)C(=O)N[C@@H](Cc2ccccc2)C(=O)N[C@@H](CCC(N)=O)C(=O)N[C@@H](Cc2c[nH]c3ccccc23)C(=O)N[C@@H](CCC(N)=O)C(=O)N[C@@H](CCCNC(=N)N)C(=O)N[C@@H](CC(N)=O)C(=O)N[C@@H](CCSC)C(=O)N[C@@H](CCCNC(=N)N)C(=O)N[C@@H](CCCCN)C(=O)N[C@@H](C(C)C)C(=O)N[C@@H](CCCNC(=N)N)C(=O)NCC(=O)N2CCC[C@H]2C(=O)N2CCC[C@H]2C(=O)N[C@@H](C(C)C)C(=O)N[C@@H](CO)C(=O)N1)C(=O)N[C@@H](CCCCN)C(=O)N[C@@H](CCCNC(=N)N)C(N)=O (Ac-EATKCFQWQRNMRKVRGPPVSCIKR-NH2; disulfide 5-22) | – | – | – | – | – | – | – | – | Activity (Staphylococcus aureus [17]): 80%; Activity (Candida albicans [18]): >90% |
| – | – | – | – | – | – | – | – | – | H-QWQRNMRKVR-OH | <99% | <99% | <99% | <99% | <99% | <99% | <99% | <99% | – |
| – | – | – | – | – | – | – | – | – | H-FQWQRNMRKVR-OH | >=99% | <99% | <99% | <99% | <99% | >=99% | <99% | <99% | – |
